Measurements: ChEMBL document CHEMBL4257473, “Design, synthesis and antibacterial evaluation of a polycationic calix[4]arene derivative alone and in combination with antibiotics” (Medchemcomm, 2018)
Values after ≈ are worked out from the molar mass of the structure shown.

What was measured:
Format in all cases: functional
Staphylococcus aureus [1] = assay: Bactericidal activity against Staphylococcus aureus ATCC 6538 incubated for 24 hrs followed by replating on Mueller hinton agar plates and measured after 24 hrs; details: ATCC 6538, 24 h
How it was run: (§1)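 MBC follows the broth microdilution MIC step (MHB, 5×10^5 CFU mL⁻¹, 37 °C, 24 h). 15 µL from every clear MIC well is seeded onto Mueller Hinton agar and incubated 37 °C for 24 h. MBC is the lowest concentration giving no growth. At least three replicates, and modal value reported.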

Pseudomonas aeruginosa [2] = assay: Antibacterial activity against Pseudomonas aeruginosa ATCC 9027 after 24 hrs by microbroth dilution method; details: ATCC 9027, 24 h
How it was run: (§2)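 Broth microdilution per NCCLS guidelines in Mueller Hinton broth, from overnight cultures. Final inoculum 5×10^5 CFU mL⁻¹. Calixarene tested at 1–1024 μg mL⁻¹, ofloxacin 0.06–2048, chloramphenicol 1–2048, tetracycline 0.03–128 μg mL⁻¹. Plates incubated 37 °C for 24 h. MIC is the lowest concentration with no visible growth. Triplicate, with growth control, and modal value reported.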

Staphylococcus aureus [3] = assay: Antibacterial activity against methicillin-resistant Staphylococcus aureus 15 after 24 hrs by microbroth dilution method; details: Staphylococcus aureus, 15, 24 h; how it was run: as §2
Pseudomonas aeruginosa [4] = assay: Bactericidal activity against Pseudomonas aeruginosa ATCC 9027 incubated for 24 hrs followed by replating on Mueller hinton agar plates and measured after 24 hrs; details: ATCC 9027, 24 h
How it was run: (§3)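 MBC follows a broth microdilution MIC run (Mueller Hinton broth, 5×10^5 CFU mL⁻¹, 37 °C, 24 h). 15 µL from every clear well is seeded onto Mueller Hinton agar and incubated at 37 °C for 24 h. MBC is the lowest concentration giving no growth. At least three replicates, modal result used.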

Pseudomonas aeruginosa [5] = assay: Bactericidal activity against Pseudomonas aeruginosa isolate 1 incubated for 24 hrs followed by replating on Mueller hinton agar plates and measured after 24 hrs; details: isolate 1, 24 h; how it was run: as §3
[6] = test system: Staphylococcus epidermidis; assay: Bactericidal activity against Staphylococcus epidermidis ATCC 35984 incubated for 24 hrs followed by replating on Mueller hinton agar plates and measured after 24 hrs; details: ATCC 35984, 24 h; how it was run: as §1
[7] = test system: Staphylococcus epidermidis; assay: Bactericidal activity against methicillin-resistant Staphylococcus epidermidis 57 incubated for 24 hrs followed by replating on Mueller hinton agar plates and measured after 24 hrs; details: Staphylococcus epidermidis, 57, 24 h; how it was run: as §1
Pseudomonas aeruginosa [8] = assay: Antibacterial activity against Pseudomonas aeruginosa isolate 1 after 24 hrs by microbroth dilution method; details: isolate 1, 24 h; how it was run: as §2
[9] = test system: Staphylococcus epidermidis; assay: Antibacterial activity against Staphylococcus epidermidis ATCC 35984 after 24 hrs by microbroth dilution method; details: ATCC 35984, 24 h
How it was run: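 Broth microdilution per NCCLS guidelines in Mueller Hinton broth, overnight culture inoculated at final 5×10^5 CFU mL⁻¹. Calixarene tested at 1-1024 µg mL⁻¹. Incubation 37 °C for 24 h. MIC taken as the lowest concentration with no visible growth. Growth control included, triplicate runs, modal value reported.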

[10] = test system: Staphylococcus epidermidis; assay: Antibacterial activity against methicillin-resistant Staphylococcus epidermidis 57 after 24 hrs by microbroth dilution method; details: Staphylococcus epidermidis, 57, 24 h; how it was run: as §2
Staphylococcus aureus [11] = assay: Bactericidal activity against methicillin-resistant Staphylococcus aureus 15 incubated for 24 hrs followed by replating on Mueller hinton agar plates and measured after 24 hrs; details: Staphylococcus aureus, 15, 24 h; how it was run: as §1
Staphylococcus aureus [12] = assay: Antibacterial activity against Staphylococcus aureus ATCC 6538 after 24 hrs by microbroth dilution method; details: ATCC 6538, 24 h; how it was run: as §2
[13] = test system: Staphylococcus epidermidis; assay: Potency index, ratio of ofloxacin MIC to test compound MIC for Staphylococcus epidermidis 57
Pseudomonas aeruginosa [14] = assay: Antibacterial activity against Pseudomonas aeruginosa ATCC 9027 assessed as FIC index after overnight incubation in presence of tetracycline by checkerboard assay
How it was run: (§4)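 Checkerboard combinations of calixarene with antibiotic, each at final concentrations from 2 to 0.015 × its MIC, giving 64 combinations per plate. Inoculum prepared in MHB, final 5×10^5 CFU mL⁻¹. Incubated overnight at 37 °C. Fractional inhibitory concentration index calculated from the combination MICs.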

[15] = test system: Staphylococcus epidermidis; assay: Antibacterial activity against Staphylococcus epidermidis ATCC 35984 assessed as FIC index after overnight incubation in presence of chloramphenicol by checkerboard assay; how it was run: as §4
Staphylococcus aureus [16] = assay: Antibacterial activity against Staphylococcus aureus ATCC 6538 assessed as FIC index after overnight incubation in presence of tetracycline by checkerboard assay
How it was run: (§5)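 Checkerboard combination of the calixarene with each antibiotic, each agent at final 2 to 0.015 times its MIC, giving 64 combinations. Inoculum prepared in Mueller Hinton broth and added at final 5×10^5 CFU mL⁻¹. Plates incubated overnight at 37 °C, then FICI calculated from the combination MICs.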

[17] = test system: Staphylococcus epidermidis; assay: Potency index, ratio of chloramphenicol MBC to test compound MBC for Staphylococcus epidermidis ATCC 35984
Staphylococcus aureus [18] = assay: Antibacterial activity against Staphylococcus aureus ATCC 6538 assessed as FIC index after overnight incubation in presence of ofloxacin by checkerboard assay; how it was run: as §5
Staphylococcus aureus [19] = assay: Potency index, ratio of chloramphenicol MBC to test compound MBC for methicillin-resistant Staphylococcus aureus 15
[20] = test system: Staphylococcus epidermidis; assay: Potency index, ratio of ofloxacin MBC to test compound MBC for Staphylococcus epidermidis 57
[21] = test system: Staphylococcus epidermidis; assay: Antibacterial activity against methicillin-resistant Staphylococcus epidermidis 57 assessed as FIC index after overnight incubation in presence of ofloxacin by checkerboard assay; how it was run: as §4
Pseudomonas aeruginosa [22] = assay: Potency index, ratio of chloramphenicol MIC to test compound MIC for Pseudomonas aeruginosa isolate 1
Staphylococcus aureus [23] = assay: Antibacterial activity against Staphylococcus aureus ATCC 6538 assessed as FIC index after overnight incubation in presence of chloramphenicol by checkerboard assay; how it was run: as §5
[24] = test system: Staphylococcus epidermidis; assay: Potency index, ratio of chloramphenicol MIC to test compound MIC for Staphylococcus epidermidis 57
Pseudomonas aeruginosa [25] = assay: Potency index, ratio of ofloxacin MBC to test compound MBC for Pseudomonas aeruginosa isolate 1
[26] = test system: Staphylococcus epidermidis; assay: Potency index, ratio of chloramphenicol MBC to test compound MBC for Staphylococcus epidermidis 57
[27] = test system: Staphylococcus epidermidis; assay: Potency index, ratio of chloramphenicol MIC to test compound MIC for Staphylococcus epidermidis ATCC 35984
[28] = test system: Staphylococcus epidermidis; assay: Antibacterial activity against Staphylococcus epidermidis ATCC 35984 assessed as FIC index after overnight incubation in presence of ofloxacin by checkerboard assay; how it was run: as §5
Pseudomonas aeruginosa [29] = assay: Antibacterial activity against Pseudomonas aeruginosa isolate 1 assessed as FIC index after overnight incubation in presence of ofloxacin by checkerboard assay; how it was run: as §5
Staphylococcus aureus [30] = assay: Antibacterial activity against methicillin-resistant Staphylococcus aureus 15 assessed as FIC index after overnight incubation in presence of tetracycline by checkerboard assay; how it was run: as §4
Staphylococcus aureus [31] = assay: Potency index, ratio of chloramphenicol MIC to test compound MIC for methicillin-resistant Staphylococcus aureus 15
Pseudomonas aeruginosa [32] = assay: Antibacterial activity against Pseudomonas aeruginosa ATCC 9027 assessed as FIC index after overnight incubation in presence of chloramphenicol by checkerboard assay; how it was run: as §5
Pseudomonas aeruginosa [33] = assay: Antibacterial activity against Pseudomonas aeruginosa isolate 1 assessed as FIC index after overnight incubation in presence of chloramphenicol by checkerboard assay; how it was run: as §5
Pseudomonas aeruginosa [34] = assay: Antibacterial activity against Pseudomonas aeruginosa isolate 1 assessed as FIC index after overnight incubation in presence of tetracycline by checkerboard assay; how it was run: as §5
Pseudomonas aeruginosa [35] = assay: Potency index, ratio of chloramphenicol MBC to test compound MBC for Pseudomonas aeruginosa isolate 1
Pseudomonas aeruginosa [36] = assay: Antibacterial activity against Pseudomonas aeruginosa ATCC 9027 assessed as FIC index after overnight incubation in presence of ofloxacin by checkerboard assay; how it was run: as §5
[37] = test system: Staphylococcus epidermidis; assay: Antibacterial activity against methicillin-resistant Staphylococcus epidermidis 57 assessed as FIC index after overnight incubation in presence of tetracycline by checkerboard assay; how it was run: as §4
Staphylococcus aureus [38] = assay: Antibacterial activity against methicillin-resistant Staphylococcus aureus 15 assessed as FIC index after overnight incubation in presence of ofloxacin by checkerboard assay; how it was run: as §4

O=C(N[C@H](CO)[C@H](O)c1ccc([N+](=O)[O-])cc1)C(Cl)Cl [CHLORAMPHENICOL]
MBC (Staphylococcus aureus [1]): 8 µg/mL (≈ 24.8 µM) | MIC (Pseudomonas aeruginosa [2]): 64 µg/mL (≈ 198 µM) | MIC (Staphylococcus aureus [3]): 8 µg/mL (≈ 24.8 µM) | MBC (Pseudomonas aeruginosa [4]): 128 µg/mL (≈ 396 µM) | MBC (Pseudomonas aeruginosa [5]): 1020 µg/mL (≈ 3170 µM) | MBC [6]: 128 µg/mL (≈ 396 µM) | MBC [7]: 256 µg/mL (≈ 792 µM) | MIC (Pseudomonas aeruginosa [8]): 512 µg/mL (≈ 1580 µM) | MIC [9]: 16 µg/mL (≈ 49.5 µM) | MIC [10]: 8 µg/mL (≈ 24.8 µM) | MBC (Staphylococcus aureus [11]): 128 µg/mL (≈ 396 µM) | MIC (Staphylococcus aureus [12]): 4 µg/mL (≈ 12.4 µM)

CCCOc1c2cc(C[N+](C)(CCO)CCO)cc1Cc1cc(C[N+](C)(CCO)CCO)cc(c1OCCC)Cc1cc(C[N+](C)(CCO)CCO)cc(c1OCCC)Cc1cc(C[N+](C)(CCO)CCO)cc(c1OCCC)C2.[Cl-].[Cl-].[Cl-].[Cl-]
Ratio [13]: 131 | fractional inhibitory concentration index (FICI) (Pseudomonas aeruginosa [14]): 1.06 | fractional inhibitory concentration index (FICI) [15]: 1.03 | MBC (Staphylococcus aureus [1]): 8 µg/mL | fractional inhibitory concentration index (FICI) (Staphylococcus aureus [16]): 1.48 | MIC (Pseudomonas aeruginosa [2]): 128 µg/mL | Ratio [17]: 16 | MIC (Staphylococcus aureus [3]): 4 µg/mL | fractional inhibitory concentration index (FICI) (Staphylococcus aureus [18]): 1.25 | MBC (Pseudomonas aeruginosa [4]): 256 µg/mL | Ratio (Staphylococcus aureus [19]): 16 | Ratio [20]: 262 | MBC (Pseudomonas aeruginosa [5]): 256 µg/mL | fractional inhibitory concentration index (FICI) [21]: 1 | Ratio (Pseudomonas aeruginosa [22]): 2 | MBC [6]: 8 µg/mL | MBC [7]: 8 µg/mL | fractional inhibitory concentration index (FICI) (Staphylococcus aureus [23]): 1.12 | Ratio [24]: 2 | Ratio (Pseudomonas aeruginosa [25]): 2 | Ratio [26]: 32 | Ratio [27]: 4 | fractional inhibitory concentration index (FICI) [28]: 1.25 | fractional inhibitory concentration index (FICI) (Pseudomonas aeruginosa [29]): 0.62 | MIC (Pseudomonas aeruginosa [8]): 256 µg/mL | fractional inhibitory concentration index (FICI) (Staphylococcus aureus [30]): 1.03 | Ratio (Staphylococcus aureus [31]): 2 | fractional inhibitory concentration index (FICI) (Pseudomonas aeruginosa [32]): 0.62 | MIC [9]: 4 µg/mL | fractional inhibitory concentration index (FICI) (Pseudomonas aeruginosa [33]): 0.53 | MIC [10]: 4 µg/mL | fractional inhibitory concentration index (FICI) (Pseudomonas aeruginosa [34]): 0.56 | Ratio (Pseudomonas aeruginosa [35]): 4 | MBC (Staphylococcus aureus [11]): 8 µg/mL | MIC (Staphylococcus aureus [12]): 4 µg/mL | fractional inhibitory concentration index (FICI) (Pseudomonas aeruginosa [36]): 1.06 | fractional inhibitory concentration index (FICI) [37]: 1.03 | fractional inhibitory concentration index (FICI) (Staphylococcus aureus [38]): 1

CN(C)[C@@H]1C(O)=C(C(N)=O)C(=O)[C@@]2(O)C(O)=C3C(=O)c4c(O)cccc4[C@@](C)(O)[C@H]3C[C@@H]12 [TETRACYCLINE]
MBC (Staphylococcus aureus [1]): 4 µg/mL (≈ 9 µM) | MIC (Pseudomonas aeruginosa [2]): 16 µg/mL (≈ 36 µM) | MIC (Staphylococcus aureus [3]): 1 µg/mL (≈ 2.25 µM) | MBC (Pseudomonas aeruginosa [4]): 32 µg/mL (≈ 72 µM) | MBC (Pseudomonas aeruginosa [5]): 32 µg/mL (≈ 72 µM) | MBC [6]: 8 µg/mL (≈ 18 µM) | MBC [7]: 16 µg/mL (≈ 36 µM) | MIC (Pseudomonas aeruginosa [8]): 16 µg/mL (≈ 36 µM) | MIC [9]: 0.5 µg/mL (≈ 1.13 µM) | MIC [10]: 1 µg/mL (≈ 2.25 µM) | MBC (Staphylococcus aureus [11]): 16 µg/mL (≈ 36 µM) | MIC (Staphylococcus aureus [12]): 0.125 µg/mL (≈ 0.281 µM)

CC1COc2c(N3CCN(C)CC3)c(F)cc3c(=O)c(C(=O)O)cn1c23 (stereo not drawn) [OFLOXACIN]
MBC (Staphylococcus aureus [1]): 0.5 µg/mL (≈ 1.38 µM) | MIC (Staphylococcus aureus [3]): 512 µg/mL (≈ 1420 µM) | MBC (Pseudomonas aeruginosa [4]): 2 µg/mL (≈ 5.53 µM) | MBC (Pseudomonas aeruginosa [5]): 512 µg/mL (≈ 1420 µM) | MBC [6]: 0.5 µg/mL (≈ 1.38 µM) | MBC [7]: > 2050 µg/mL | MIC (Pseudomonas aeruginosa [8]): 256 µg/mL (≈ 708 µM) | MIC [9]: 0.25 µg/mL (≈ 0.692 µM) | MIC [10]: 512 µg/mL (≈ 1420 µM) | MBC (Staphylococcus aureus [11]): > 2050 µg/mL | MIC (Staphylococcus aureus [12]): 0.25 µg/mL (≈ 0.692 µM)
